Data reported in article PMC10651396 (The Journal of Cell Biology, 2023).
Changes are numbered by the printed parent chain. Values belong to the molecule of their own block, whether it stands above or below them. Where no end group is shown, it is not given here.

Columns and labels:
His-Cap1/2 = assay: GST pulldown of capping protein by GST-CPI motif fusions; type: binding, Saccharomyces cerevisiae; details: in words; SDS-PAGE and Coomassie staining; His-Tda2 added with Aim21 fusions
In short: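 Recombinant GST-CPI fusions and His-Cap1/2 were expressed in BL21 codon plus E. coli, affinity-purified, and dialyzed into PBS. GST protein (10 μg) was bound to glutathione Sepharose for 30 min at 4°C. Equimolar His-protein (His-Tda2 also for Aim21) was added for another 30 min. Resin was washed three times in PBS with 0.1–0.5% Triton X-100. Each pulldown was repeated independently.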

His-Cap1/2 (CP) = target: T1, His-Cap1/2 (CP) (Saccharomyces cerevisiae, UniProt P13517+P28495); type: biochemical; details: in words; yeast actin, CP 100 nM, 500 nM peptide
T1 sequence (P28495 1-268): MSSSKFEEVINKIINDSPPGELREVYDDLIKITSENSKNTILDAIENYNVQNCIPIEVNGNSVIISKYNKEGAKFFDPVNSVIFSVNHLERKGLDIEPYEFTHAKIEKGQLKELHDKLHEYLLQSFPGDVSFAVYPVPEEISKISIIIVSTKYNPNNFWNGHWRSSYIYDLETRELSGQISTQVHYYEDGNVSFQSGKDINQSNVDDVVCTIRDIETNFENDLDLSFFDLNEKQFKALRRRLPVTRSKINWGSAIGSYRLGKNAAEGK
T1 sequence (P13517 1-287): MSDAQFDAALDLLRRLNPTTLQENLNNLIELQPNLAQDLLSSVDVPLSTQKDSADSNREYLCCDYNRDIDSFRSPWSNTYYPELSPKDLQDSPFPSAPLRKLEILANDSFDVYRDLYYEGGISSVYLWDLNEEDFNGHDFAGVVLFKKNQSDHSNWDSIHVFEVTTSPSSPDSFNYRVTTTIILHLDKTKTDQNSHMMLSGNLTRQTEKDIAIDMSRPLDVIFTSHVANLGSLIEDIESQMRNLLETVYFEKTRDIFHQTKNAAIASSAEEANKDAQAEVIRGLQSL

His-Cap1/2^D88A = target: T2, His-Cap1/2^D88A (S. cerevisiae, UniProt P28495 1-268; P13517 1-287, D88A); assay: pull-down
T2 sequence (looked up) 1: T1 sequence (P28495 1-268)
T2 sequence (looked up) 2: T1 sequence (P13517 1-287) with D88A

His-Cap1/2^D64A = target: T3, His-Cap1/2^D64A (S. cerevisiae, UniProt P28495 1-268; P13517 1-287, D64A); assay: pull-down
T3 sequence (looked up) 1: T1 sequence (P28495 1-268)
T3 sequence (looked up) 2: T1 sequence (P13517 1-287) with D64A

His-Cap1/2^D44A = target: T4, His-Cap1/2^D44A (S. cerevisiae, UniProt P28495 1-268; P13517 1-287, D44A); assay: pull-down
T4 sequence (looked up) 1: T1 sequence (P28495 1-268)
T4 sequence (looked up) 2: T1 sequence (P13517 1-287) with D44A

[1] = target: T5, 6-histidine-tagged actin capping protein (His-Cap1/2) (S. cerevisiae, UniProt P28495 1-268; P13517 1-287); assay: pull-down
T5 sequence (looked up) 1: T1 sequence (P28495 1-268)
T5 sequence (looked up) 2: T1 sequence (P13517 1-287)

[2] = tested on: rabbit skeletal muscle actin; assay: Pyrene actin polymerization assay, substance alone; type: biochemical; details: in words, capping protein 100 nM, 1 µM actin, 20% pyrene-labeled
In short: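 Rabbit skeletal muscle G-actin in G-buffer (pH 8, 0.2 mM ATP) was spun at 100,000 × g for 30 min at 4°C. It was Mg-exchanged (10 mM EGTA, 1 mM MgCl2) for 10 min at room temperature. Polymerization was started with 50 mM KCl, 2 mM MgCl2, 1 mM ATP and 1 mM EGTA (final). Pyrene fluorescence was read over time at ex 365/em 406 nm. Relative rate came from three independent assays, mean ± SEM.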

Molecule: GST-Inp51: GST fused to Inp51 fragment (874–900) (SIAGPTHSPTPIPEPKRGRKLPPPSSD; also: GST fusion, end not given here)
interaction with His-Cap1/2 in GST pulldown (His-Cap1/2): failed to pull down

Molecule: KETKPLVHPNKNRTRGPRRKLPTRV [Bsp1^CPI]
effect on the capping function of CP (His-Cap1/2 (CP)): partially inhibited the capping function of CP

Molecule: KTGPLGGTRRGRGPRGRKLPSKVASVEKIEEDDNTNKIEIFNNWNVSS [Aim21^CPI]
effect on the capping function of CP (His-Cap1/2 (CP)): partially inhibited the capping function of CP

effect on the capping function of CP (His-Cap1/2 (CP)): had no effect
Molecule: SNPDLPNKSNLKFNKPKGPLRKRRT [Twf1^CPI]

binding result (His-Cap1/2^D88A): binds
binding result (His-Cap1/2^D64A): binds
binding result (His-Cap1/2^D44A): binds
binding result [1]: binds
B1: GST-Aim21^CPI (Aim21 491-545) with His-Tda2 (Tda2/Aim21 complex) (complex, S. cerevisiae)
chain 1: QAKTGPLGGTRRGRGPRGRKLPSKVASVEKIEEDDNTNKIEIFNNWNVSSSFSKE
chain 2: MSMQIEIKDGRSDNSPLPERKLVTLIQESYDSLKDDNEINLSTESTSNLLIKLVLEKLEKHSSLYKYIASVTTLNIEGLNEENANFSLKNDIGASWESKKDGIFNYKLEDKNNNECYLITILWLHK

binding result (His-Cap1/2^D88A): binds
binding result (His-Cap1/2^D64A): binds
binding result (His-Cap1/2^D44A): binds
binding result [1]: binds
Molecule: SNPDLPNKSNLKFNKPKGPLRKRRT (domain or fragment, S. cerevisiae) [GST-Twf1^CPI (Twf1 308-332)]

binding result (His-Cap1/2^D88A): binds
binding result (His-Cap1/2^D64A): binds
binding result (His-Cap1/2^D44A): binds
binding result [1]: binds
Molecule: KETKPLVHPNKNRTRGPRRKLPTRV (domain or fragment, S. cerevisiae) [GST-Bsp1^CPI (Bsp1 552-576)]

B2: CP: 6-histidine–tagged yeast actin capping protein, Cap1/Cap2 heterodimer (protein, UniProt P28495 2-268; P13517 2-287, looked up)
F-actin-capping protein … 1: SSSKFEEVINKIINDSPPGELREVYDDLIKITSENSKNTILDAIENYNVQNCIPIEVNGNSVIISKYNKEGAKFFDPVNSVIFSVNHLERKGLDIEPYEFTHAKIEKGQLKELHDKLHEYLLQSFPGDVSFAVYPVPEEISKISIIIVSTKYNPNNFWNGHWRSSYIYDLETRELSGQISTQVHYYEDGNVSFQSGKDINQSNVDDVVCTIRDIETNFENDLDLSFFDLNEKQFKALRRRLPVTRSKINWGSAIGSYRLGKNAAEGK
F-actin-capping protein … 2: SDAQFDAALDLLRRLNPTTLQENLNNLIELQPNLAQDLLSSVDVPLSTQKDSADSNREYLCCDYNRDIDSFRSPWSNTYYPELSPKDLQDSPFPSAPLRKLEILANDSFDVYRDLYYEGGISSVYLWDLNEEDFNGHDFAGVVLFKKNQSDHSNWDSIHVFEVTTSPSSPDSFNYRVTTTIILHLDKTKTDQNSHMMLSGNLTRQTEKDIAIDMSRPLDVIFTSHVANLGSLIEDIESQMRNLLETVYFEKTRDIFHQTKNAAIASSAEEANKDAQAEVIRGLQSL
modifications: His6 tag
ability to cap actin filaments ([2]; listed as CP^1*): no ability to cap actin filaments
ability to cap actin filaments ([2]; listed as CP^2*): equivalent capping ability to CP
